Cav3 T inh: Cav3.2 calcium influx blockers – cell-based, Fluo-4 calcium fluorescence, FDSS, MLSMR library, primary screen | Voltage-dependent T-type calcium channel subunit alpha-1H (Homo sapiens), O95180 | Cav3.2-expressing cells; stronger effect = lower value | B-score at 10 µM | hit rate 4% among 100,000;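 active means single-dose well whose peak fluorescence ratio is a statistical outlier from its plate by either plate-standardised score or position-corrected B-score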
tolC growth inh: growth inhibitors of E. coli tolC mutant, primary screen, strain BW25113 ΔtolC::kan, 384-well; OD615; growth inhibition, % at 10 µM (by protocol); hit rate 2.2% among 65,000; AID 573, 2007;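 active means growth inhibition at or above a cutoff equal to the mean over every tested compound plus 3 SD, cut at about 60% in these data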;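 further: growth measured after 20 h incubation at 37 °C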
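Doses: one dose of 10 µM final / Material: E. coli BW25113 ΔtolC::kan, tolC deletion mutant strain / Buffer or medium: LB with kanamycin 50 µg/mL / Evaluation: percent growth inhibition / Detection: optical density read at 615 nm / Incubation: 37 °C, 20 h exposure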
Ecoli WT expand: growth inhibitors of wild-type E. coli, primary screen, strain BW25113, expanded library, OD600; hit rate 0.15% among 98,000; AID 710, 2007; growth inhibition, % at 100 µM; OD600 absorbance;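 active means growth inhibition above about 50% at one test dose, limit read from the data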;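 further: growth measured after 20 h incubation at 37 °C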
PostGolgi yeast: phenotypic screen on post-Golgi transport, primary screen. post-Golgi transport phenotypic cell assay. inhibition, % at 10 µM. hit rate 0.9% among 98,000;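 further: yeast cells grown in 1536-well plates; yeast grown about 18 h at 30C before absorbance read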
PTK2B oligo ant: antagonists of Pyk2 self-association, primary screen, Q293 cells, FERM NanoBiT luminescence, HTS; stronger effect = lower value; z-score (the deposit names both 25 µM and 10 µM); hit rate 0.83% among 99,000; AID 1347419, 2020;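 active means Z-score of -3 or lower, scaled per plate to the spread of control and sample wells; inactive means z-score above -3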;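 further: negative z-score means lost luminescence so less FERM oligomerization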
Target sequence (Q14289 whole entry, looked up): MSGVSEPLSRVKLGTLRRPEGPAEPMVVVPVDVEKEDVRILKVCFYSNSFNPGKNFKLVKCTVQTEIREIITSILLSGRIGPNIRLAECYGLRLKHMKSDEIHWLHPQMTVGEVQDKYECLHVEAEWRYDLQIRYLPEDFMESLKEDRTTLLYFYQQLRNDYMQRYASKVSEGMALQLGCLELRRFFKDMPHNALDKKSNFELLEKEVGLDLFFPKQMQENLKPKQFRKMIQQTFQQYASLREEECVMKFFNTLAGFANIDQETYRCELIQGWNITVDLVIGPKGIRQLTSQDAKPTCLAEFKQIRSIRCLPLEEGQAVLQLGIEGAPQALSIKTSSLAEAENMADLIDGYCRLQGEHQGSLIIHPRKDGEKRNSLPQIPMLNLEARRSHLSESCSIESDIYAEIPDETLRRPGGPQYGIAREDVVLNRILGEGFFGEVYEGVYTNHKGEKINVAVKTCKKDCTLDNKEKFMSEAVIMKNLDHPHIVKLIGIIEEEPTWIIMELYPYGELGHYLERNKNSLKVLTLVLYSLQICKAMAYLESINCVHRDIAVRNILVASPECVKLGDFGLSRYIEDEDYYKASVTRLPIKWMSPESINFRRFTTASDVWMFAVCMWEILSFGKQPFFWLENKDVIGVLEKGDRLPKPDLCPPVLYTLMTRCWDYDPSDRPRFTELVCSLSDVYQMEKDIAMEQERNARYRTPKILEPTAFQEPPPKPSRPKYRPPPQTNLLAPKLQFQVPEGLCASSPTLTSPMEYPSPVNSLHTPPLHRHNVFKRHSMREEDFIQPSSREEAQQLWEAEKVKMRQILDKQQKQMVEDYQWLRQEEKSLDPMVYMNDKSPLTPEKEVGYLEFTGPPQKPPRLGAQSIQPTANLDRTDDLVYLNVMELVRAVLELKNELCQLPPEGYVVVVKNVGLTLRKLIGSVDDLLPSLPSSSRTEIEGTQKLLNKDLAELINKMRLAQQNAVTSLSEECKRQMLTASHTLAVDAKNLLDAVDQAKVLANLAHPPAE
PostGolgi ctrl: growth inhibition of yeast control strain, primary screen, counter-screen for post-Golgi transport modulator project | efflux-deficient yeast background strain, growth absorbance A615, 16 h | inhibition, % at 10 µM | hit rate 5% among 98,000 | AID 738, 2007
Hits are given with their value; i = inactive; nt = no result shown. Sampled rows, rich in hits. Any-hit rate of the full collection: about 8.7%. Unless noted, no stated cut-off is given here; in the data, active means inhibition above about 30%; inactive means the rest.

SMILES	Cav3 T inh	tolC growth inh	Ecoli WT expand	PostGolgi yeast	PTK2B oligo ant	PostGolgi ctrl
Cc1ccc(N(CC(=O)Nc2ccc3c(c2)OCCO3)S(=O)(=O)c2c(C)n[nH]c2C)cc1	i	i	i	i	-3.49	i
COc1ccc(OC(=O)c2cccc([N+](=O)[O-])c2)c(C(=O)/C=C/c2cccs2)c1	i	nt	i	i	i	i
O=C(NCc1cc(C(F)(F)F)cc(C(F)(F)F)c1)C1CC(c2c(Cl)cccc2Cl)=NO1 (stereo not drawn)	i	nt	i	i	nt	i
NC(=O)c1ccc(C(F)(F)F)n(Cc2c(Cl)cccc2Cl)c1=O	i	nt	i	i	i	34
C=CCn1c(O)c(N=NC(=O)c2ccc3c(c2)OCO3)c2ccccc21	i	nt	i	i	i	i
O=C(NCC(=O)N(c1ccccc1)C(C(=O)NC1CCCC1)c1ccncc1)c1ccco1 (stereo not drawn)	i	nt	nt	nt	i	nt
COCCN(C(=O)CCCC(=O)Nc1ccccn1)C(C(=O)NC1CCCC1)c1ccc(C)cc1 (stereo not drawn)	i	i	i	i	i	i
O=C(NCc1ccccc1)/C(NC(=O)c1ccccc1)=C(/Sc1ccccn1)c1ccccc1	i	nt	nt	nt	-4.1	nt
COC(=O)C1=C(C)N=C2SC(C)C(=O)N2C1c1ccc(C(=O)OC)cc1 (stereo not drawn)	-4.6	i	i	i	i	35.8
O=C1NC(c2ccccc2)=C(c2nc3ccccc3s2)C(c2ccccc2)N1 (stereo not drawn)	i	nt	i	i	-3.6	i
CCC(NC(=O)OC(C)(C)C)C(=O)Oc1ccc2c3c(c(=O)oc2c1)CCC3 (stereo not drawn)	i	i	i	i	i	i
CSc1nnc2n(Cc3ccccc3)c(=O)c3c4c(sc3n12)COC(C(C)C)C4 (stereo not drawn)	nt	nt	i	i	nt	i
Cc1ccc(S(=O)(=O)Oc2ccc(/C=C(/NC(=O)c3ccccc3)C(=O)Nc3ccccc3)cc2)cc1	-5.04	nt	i	i	i	i
C=CCn1c(N)c(C(=O)NCC2CCCO2)c2nc3ccccc3nc21 (stereo not drawn)	i	i	i	33	i	i
O=c1cc(-c2ccccc2)n(S(=O)(=O)c2ccc3ccccc3c2)o1	nt	nt	nt	nt	i	nt
CCC1SC2=NC(C)=C(C(=O)OCC(C)C)C(/C=C/c3ccccc3OC)N2C1=O (stereo not drawn)	i	nt	i	i	i	i
CCCC1COC(Cn2cncn2)(c2ccc(C)cc2)O1 (stereo not drawn)	i	i	i	100.6	i	92.8
Cc1c2c(nc3c(C(=O)NC4CCCCC4C)cnn13)CCCC2 (stereo not drawn)	nt	i	i	i	nt	56
O=[N+]([O-])/C=C/c1cn(Cc2ccc(F)cc2)c2ccccc12	i	nt	i	35.6	i	79.5
CC(C)(C)C1CCc2c(sc(N)c2C(N)=O)C1 (stereo not drawn)	i	i	i	i	i	i
CCSc1nnc(NC(=O)c2cccc(OCc3c(C)noc3C)c2)s1	i	62	i	i	i	i
O=C(Nc1ccc(F)cc1F)c1cc2n(n1)C(C(F)(F)F)C1CCCCC1N2 (stereo not drawn)	i	i	i	i	i	30
COCCn1nnnc1C(c1ccccn1)N1CCN(c2cc(Cl)ccc2C)CC1 (stereo not drawn)	i	nt	i	i	i	i
COC(=O)CNC(=O)CSc1nc(N)cc(=O)[nH]1	i	nt	i	i	i	30.6
Cn1c(C(=O)N2CCN(c3ccccc3F)CC2)cc2c(=O)n(C)c3ccccc3c21	nt	i	nt	nt	nt	nt
SMILES	Cav3 T inh	tolC growth inh	Ecoli WT expand	PostGolgi yeast	PTK2B oligo ant	PostGolgi ctrl
Cc1ccc(C)c(Nc2c([N+](=O)[O-])cc(C(=O)N3CC(=O)Nc4ccccc43)cc2[N+](=O)[O-])c1	i	nt	i	i	-3	i
O=C(OC(C(=O)NCC1CCCO1)c1ccccn1)c1cccs1 (stereo not drawn)	i	i	i	i	i	i
Cc1[nH]c2ccccc2c1/C=N/Nc1ccc([N+](=O)[O-])cc1S(=O)(=O)Nc1ccc(Cl)cc1	i	nt	i	i	-3.4	i
CCN1CCCC1CNC(=O)c1nn(-c2ccc(C)cc2)c(=O)c2c1c1ccccc1n2C (stereo not drawn)	nt	i	nt	nt	nt	nt
CC(C)CCn1c(Cl)nc2c1c(=O)n(C)c(=O)n2C	i	i	i	i	i	i
Cc1ccc(NC(=O)CS(=O)CC(=O)N(c2ccc(C)cc2)C(C)C(=O)NC2CCCCC2)cc1 (stereo not drawn)	-7.3	nt	nt	nt	i	nt
CCC(CC)c1nnc(NC(=O)c2c(-c3ccccc3)noc2C)s1	i	79	i	i	nt	i
CCCN(CCC)C1=N/C(=C\c2ccco2)C(=O)N1c1ccccc1	-4.92	nt	i	i	i	i
Cc1cc(N2CCOCC2)nc(-c2ccc([N+](=O)[O-])cc2)n1	nt	nt	i	i	i	i
Cn1c(=O)c2c(-c3ccncc3)c3c(nc2n(C)c1=O)-c1ccccc1C3=O	nt	i	nt	nt	nt	nt
COc1ccc(Nc2nc(Nc3ccc(OC)cc3)nc(SC3=NCCS3)n2)cc1	-5.88	nt	i	i	i	i
CN1CCc2c(sc3c2c(=O)n(-c2ccccc2)c2nnc(SCc4ccccc4F)n32)C1	nt	i	nt	nt	nt	nt
CC(=O)c1cccc(N(CC(=O)NCC2CCCO2)C(=O)CCC(=O)Nc2cc(C)on2)c1 (stereo not drawn)	nt	i	i	i	i	41.0
CCOC(=O)c1nnn(-c2nonc2N)c1CN(CC)c1ccccc1	-4.8	nt	i	i	i	i
COc1cccc(NC(=O)CSc2nnc(Cc3cccn3C)n2-c2ccc(F)cc2)c1	-5	i	i	i	nt	i
CCOCCCNCC(=O)Nc1ccccc1N1CCOCC1	i	i	i	i	i	i
Cc1cc(C)c2nc(-c3ccccn3)cc(C(=O)Nc3ccc(S(=O)(=O)Nc4cc(C)on4)cc3)c2c1	i	nt	i	i	-3.03	i
CCSc1nc2c(sc3ccccc32)c(=O)n1C(C)C	i	nt	i	i	i	i
CCOC(=O)c1ccc(NS(=O)(=O)c2c(N)[nH]c(=O)[nH]c2=O)cc1	i	nt	nt	nt	nt	nt
COc1ccccc1CNC(=O)C(=O)NCC1OCCN1S(=O)(=O)c1ccc2c(c1)OCCO2 (stereo not drawn)	i	nt	nt	nt	nt	nt
CC1(c2ccccn2)Nc2ccccc2-c2nc3ccccc3n21 (stereo not drawn)	i	i	i	i	i	i
Cc1ccc(-n2c(C)cc(C3N=C(N)Nc4nc5ccccc5n43)c2C)c(C)c1 (stereo not drawn)	i	100	i	i	i	46
c1ccc2cc(OCc3nc4ccccc4[nH]3)ccc2c1	-5.9	nt	nt	nt	i	nt
C=CCn1c(SCc2c(C)noc2C)nnc1C1COc2ccccc2O1 (stereo not drawn)	-4.9	i	i	i	i	i
C/C(N)=C(/C#N)C(=O)CSc1nc(C2CCCCC2)n(-c2ccccc2)n1	-5.1	i	i	i	i	i
Clc1ccc(OCCSCc2nc3ccccc3[nH]2)cc1	-8.3	nt	i	i	i	i
C=C(C)CSc1nc2nc(C)c(Br)cc2[nH]1	i	nt	i	i	i	i
Cc1ccc(NCc2nnc(SCC(=O)Nc3ncc(C)s3)n2CC2CCCO2)c(C)c1 (stereo not drawn)	-4.5	i	i	i	i	i

High-throughput results as filed in PubChem BioAssay.
